Measured values as given in ChEMBL document CHEMBL1649392, “Synthesis of substituted 3-amino-N-phenyl-1H-indazole-1-carboxamides endowed with antiproliferative activity” (Eur J Med Chem, 2011).

Key:
Type in all cases: functional
NCI-H522 = test: Antiproliferative activity against human NCI-H522 cells after 48 hrs by sulforhodamine B assay; conditions: NCI-H522, 48 h
Outline: (§1)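 NCI 60-cell-line panel covering nine cancer types (leukemia, non-small cell lung, colon, CNS, melanoma, ovarian, renal, prostate, breast). Compounds were first tested at a single dose, then in a five-dose screen (series starting 0.01, 0.1 …) if they met NCI threshold criteria. Reported per line: GI50 (molar concentration inhibiting 50% net growth), TGI (total growth inhibition) and LC50 (50% net cell death).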

A498 = test: Antiproliferative activity against human A498 cells after 48 hrs by sulforhodamine B assay; conditions: A498, 48 h; outline: as §1
NCI-H23 = test: Antiproliferative activity against human NCI-H23 cells after 48 hrs by sulforhodamine B assay; conditions: NCI-H23, 48 h; outline: as §1
HCT-15 = test: Antiproliferative activity against human HCT15 cells after 48 hrs by sulforhodamine B assay; conditions: HCT-15, 48 h; outline: as §1
RXF 393 = test: Antiproliferative activity against human RXF393 cells after 48 hrs by sulforhodamine B assay; conditions: RXF 393, 48 h; outline: as §1
UACC-257 = test: Antiproliferative activity against human UACC257 cells after 48 hrs by sulforhodamine B assay; conditions: UACC-257, 48 h
Outline: (§2)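 NCI 60-cell-line panel screen: single dose 10 µM first, then 5-dose testing (0.01, 0.1, … molar series). For each line, GI50 is the molar concentration giving 50% inhibition of net cell growth, TGI gives total inhibition of net growth, and LC50 gives 50% net cell death. Method follows the NCI DTP protocol.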

SN12C = test: Antiproliferative activity against human SN12C cells after 48 hrs by sulforhodamine B assay; outline: as §1
SNB-75 = test: Antiproliferative activity against human SNB75 cells after 48 hrs by sulforhodamine B assay; conditions: SNB-75, 48 h; outline: as §1
TK-10 = test: Antiproliferative activity against human TK10 cells after 48 hrs by sulforhodamine B assay; conditions: TK-10, 48 h; outline: as §2
MOLT-4 = test: Antiproliferative activity against human MOLT4 cells after 48 hrs by sulforhodamine B assay; conditions: MOLT-4, 48 h, read-out: LC50 (the source's name); outline: as §1
OVCAR-5 = test: Antiproliferative activity against human OVCAR5 cells after 48 hrs by sulforhodamine B assay; conditions: OVCAR-5, 48 h; outline: as §1
MDA-MB-231 = test: Antiproliferative activity against human MDA-MB-231 cells after 48 hrs by sulforhodamine B assay; conditions: MDA-MB-231, 48 h, read-out: LC50 (the source's name); outline: as §1
UO-31 = test: Antiproliferative activity against human UO31 cells after 48 hrs by sulforhodamine B assay; conditions: UO-31, 48 h; outline: as §2
PC-3 = test: Antiproliferative activity against human PC3 cells after 48 hrs by sulforhodamine B assay; conditions: PC-3, 48 h; outline: as §1
HOP-92 = test: Antiproliferative activity against human HOP92 cells after 48 hrs by sulforhodamine B assay; conditions: HOP-92, 48 h; outline: as §1
786-0 = test: Antiproliferative activity against human 786-0 cells after 48 hrs by sulforhodamine B assay; conditions: 786-0, 48 h; outline: as §1
NCI-H460 = test: Antiproliferative activity against human NCI-H460 cells after 48 hrs by sulforhodamine B assay; conditions: NCI-H460, 48 h; outline: as §1
OVCAR-4 = test: Antiproliferative activity against human OVCAR4 cells after 48 hrs by sulforhodamine B assay; conditions: OVCAR-4, 48 h; outline: as §1
SF-539 = test: Antiproliferative activity against human SF539 cells after 48 hrs by sulforhodamine B assay; conditions: SF-539, 48 h, read-out: LC50 (the source's name); outline: as §1
[1] = read-out: LC50 (the source's name)

Structure (SMILES): Nc1nn(C(=O)Nc2ccc(Cc3ccccc3)cc2)c2ccccc12
- GI50 (NCI-H522): 2900 nM
- LC50 (concentration causing 50% net cell death) (NCI-H522): > 100 µM
- TGI (NCI-H522): > 100 µM
- TGI (A498): 31.5 µM
- CC50 (A498; [1]): 59.6 µM
- TGI (NCI-H23): 83.5 µM
- CC50 (NCI-H23; [1]): > 100 µM
- LC50 (concentration causing 50% net cell death) (HCT-15): > 100 µM
- TGI (HCT-15): > 100 µM
- TGI (RXF 393): 58.2 µM
- CC50 (RXF 393; [1]): > 100 µM
- GI50 (UACC-257): 10 µM
- TGI (UACC-257): 50.9 µM
- CC50 (UACC-257; [1]): > 100 µM
- TGI (SN12C): 28 µM
- CC50 (SN12C; [1]): 60.6 µM
- GI50 (SNB-75): 17 µM
- LC50 (concentration causing 50% net cell death) (SNB-75): > 100 µM
- TGI (SNB-75): 47.4 µM
- TGI (TK-10): > 100 µM
- CC50 (TK-10; [1]): > 100 µM
- CC50 (MOLT-4): > 100 µM
- TGI (OVCAR-5): > 100 µM
- CC50 (OVCAR-5; [1]): > 100 µM
- CC50 (MDA-MB-231): > 100 µM
- TGI (UO-31): > 100 µM
- CC50 (UO-31; [1]): > 100 µM
- TGI (PC-3): 51.1 µM
- CC50 (PC-3; [1]): > 100 µM
- LC50 (HOP-92): > 100 µM
- TGI (HOP-92): 42.6 µM
- TGI (786-0): 26.2 µM
- CC50 (786-0; [1]): 92.7 µM
- TGI (NCI-H460): 13 µM
- TGI (OVCAR-4): 40.4 µM
- CC50 (OVCAR-4; [1]): > 100 µM
- CC50 (SF-539): > 100 µM
